Active and inactive are the calls of the source. The calls are words filed in the database; no cut-off is given here.
Tests used:
[1] = system: Staphylococcus aureus; assay: Antibacterial activity against Staphylococcus aureus ATCC 25923 at 100 ug/disk after 24 to 48 hrs by disc-diffusion method; assay type: functional; conditions: read-out: IZ
[2] = system: Staphylococcus aureus; assay: Antibacterial activity against Staphylococcus aureus NCTC 4163 at 100 ug/disk after 24 to 48 hrs by disc-diffusion method; assay type: functional; conditions: read-out: IZ
[3] = system: Staphylococcus aureus; assay: Antibacterial activity against Staphylococcus aureus ATCC 29213 at 100 ug/disk after 24 to 48 hrs by disc-diffusion method; assay type: functional; conditions: read-out: IZ
[4] = system: Staphylococcus aureus; assay: Antibacterial activity against Staphylococcus aureus ATCC 6538P at 100 ug/disk after 24 to 48 hrs by disc-diffusion method; assay type: functional; conditions: read-out: IZ
[5] = system: Bacillus subtilis; assay: Antibacterial activity against Bacillus subtilis ATCC 6633 at 100 ug/disk […] by disc-diffusion method; assay type: functional; conditions: read-out: IZ
[6] = system: Enterococcus hirae; assay: Antibacterial activity against Enterococcus hirae ATCC 10541 at 100 ug/disk […] by disc-diffusion method; assay type: functional; conditions: read-out: IZ
[7] = system: Escherichia coli; assay: Antibacterial activity against Escherichia coli ATCC 25922 at 100 ug/disk […] by disc-diffusion method; assay type: functional, organism-based
[8] = system: Escherichia coli; assay: Antibacterial activity against Escherichia coli ATCC 10538 at 100 ug/disk […] by disc-diffusion method; assay type: functional, organism-based
[9] = system: Pseudomonas aeruginosa; assay: Antibacterial activity against Pseudomonas aeruginosa NCTC 6749 at 100 ug/disk […] by disc-diffusion method; assay type: functional, organism-based
[10] = system: Pseudomonas aeruginosa; assay: Antibacterial activity against Pseudomonas aeruginosa ATCC 15442 at 100 ug/disk […] by disc-diffusion method; assay type: functional, organism-based
[11] = system: Bordetella bronchiseptica; assay: Antibacterial activity against Bordetella bronchiseptica ATCC 4617 at 100 ug/disk […] by disc-diffusion method; assay type: functional; conditions: read-out: IZ
[12] = system: Candida albicans; assay: Antimicrobial activity against Candida albicans ATCC 10231 at 100 ug/disk after 24 to 48 hrs by disc-diffusion method; assay type: functional, organism-based
Outline: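 Antifungal disc diffusion on YNB agar under CLSI guidelines. Sterile 10 mm filter-paper discs were loaded from aqueous solution with 100 or 400 µg of compound per disc. Plates were read after 24–48 h incubation at 30 °C.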

[13] = system: Staphylococcus aureus; assay: Antibacterial activity against Staphylococcus aureus ATCC 25923 at 400 ug/disk after 24 to 48 hrs by disc-diffusion method; assay type: functional; conditions: read-out: IZ
[14] = system: Staphylococcus aureus; assay: Antibacterial activity against Staphylococcus aureus NCTC 4163 at 400 ug/disk after 24 to 48 hrs by disc-diffusion method; assay type: functional; conditions: read-out: IZ
[15] = system: Staphylococcus aureus; assay: Antibacterial activity against Staphylococcus aureus ATCC 25923 after 18 hrs; assay type: functional; conditions: ATCC 25923, 18 h
Outline: (§1)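 Agar-dilution MIC on Mueller–Hinton II agar per CLSI guidelines. Aqueous test solutions were added to liquid agar to give two dilution series across 6.25–400 µg/mL. Solidified plates were spot-inoculated with 2 µL aliquots to a final inoculum of 10^4 […]. […] Strains were standard S. aureus strains or hospital patient isolates typed MSSA/MRSA.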

[16] = system: Staphylococcus aureus; assay: Antibacterial activity against Staphylococcus aureus NCTC 4163 after 18 hrs; assay type: functional; conditions: NCTC 4163, 18 h; outline: as §1
[17] = system: Staphylococcus aureus; assay: Antibacterial activity against Staphylococcus aureus ATCC 29213 after 18 hrs; assay type: functional; conditions: ATCC 29213, 18 h; outline: as §1
[18] = system: Staphylococcus aureus; assay: Antibacterial activity against Staphylococcus aureus ATCC 6538P after 18 hrs; assay type: functional; outline: as §1
[19] = system: Staphylococcus aureus; assay: Antibacterial activity against methicillin-susceptible Staphylococcus aureus 2/04 isolates after 18 hrs; assay type: functional; outline: as §1
[20] = system: Staphylococcus aureus; assay: Antibacterial activity against methicillin-susceptible Staphylococcus aureus 3/04 isolates after 18 hrs; assay type: functional; outline: as §1
[21] = system: Staphylococcus aureus; assay: Antibacterial activity against methicillin-susceptible Staphylococcus aureus 4/04 isolates after 18 hrs; assay type: functional; outline: as §1
[22] = system: Staphylococcus aureus; assay: Antibacterial activity against methicillin-susceptible Staphylococcus aureus 6/04 isolates after 18 hrs; assay type: functional; outline: as §1
[23] = system: Staphylococcus aureus; assay: Antibacterial activity against methicillin-susceptible Staphylococcus aureus 7/04 isolates after 18 hrs; assay type: functional; outline: as §1
[24] = system: Staphylococcus aureus; assay: Antibacterial activity against methicillin-susceptible Staphylococcus aureus 14/04 isolates after 18 hrs; assay type: functional; outline: as §1
[25] = system: Staphylococcus aureus; assay: Antibacterial activity against methicillin-susceptible Staphylococcus aureus 28/04 isolates after 18 hrs; assay type: functional; outline: as §1
[26] = system: Staphylococcus aureus; assay: Antibacterial activity against methicillin-susceptible Staphylococcus aureus 36/05 isolates after 18 hrs; assay type: functional; outline: as §1
[27] = system: Staphylococcus aureus; assay: Antibacterial activity against methicillin-susceptible Staphylococcus aureus 38/05 isolates after 18 hrs; assay type: functional; outline: as §1
[28] = system: Staphylococcus aureus; assay: Antibacterial activity against methicillin-susceptible Staphylococcus aureus 40/05 isolates after 18 hrs; assay type: functional; outline: as §1
[29] = system: Staphylococcus aureus; assay: Antibacterial activity against methicillin-susceptible Staphylococcus aureus 42/05 isolates after 18 hrs; assay type: functional; outline: as §1
[30] = system: Staphylococcus aureus; assay: Antibacterial activity against methicillin-susceptible Staphylococcus aureus 49/05 isolates after 18 hrs; assay type: functional; outline: as §1
[31] = system: Staphylococcus aureus; assay: Antibacterial activity against methicillin-susceptible Staphylococcus aureus 60/05 isolates after 18 hrs; assay type: functional; outline: as §1
[32] = system: Staphylococcus aureus; assay: Antibacterial activity against methicillin-susceptible Staphylococcus aureus 65/05 isolates after 18 hrs; assay type: functional; outline: as §1
[33] = system: Staphylococcus aureus; assay: Antibacterial activity against methicillin-susceptible Staphylococcus aureus 69/05 isolates after 18 hrs; assay type: functional; outline: as §1

CC1=C(C)C2(C)C3C(=O)N(OCC(O)C[N+](C)(C)CC(O)CON4C(=O)C5C(C4=O)C4(C)C(C)=C(C)C5(C)C4C)C(=O)C3C1(C)C2C.[Cl-] (stereo not drawn)
zone of inhibition at 100 µg/disc [1]: 16 mm
zone of inhibition at 100 µg/disc [2]: 17 mm
zone of inhibition at 100 µg/disc [3]: 14 mm
zone of inhibition at 100 µg/disc [4]: 17 mm
zone of inhibition at 100 µg/disc [5]: 25 mm
zone of inhibition at 100 µg/disc [6]: 14 mm
Activity [7]: inactive
Activity [8]: inactive
Activity [9]: inactive
Activity [10]: inactive
zone of inhibition at 100 µg/disc [11]: 13 mm
Activity [12]: inactive
zone of inhibition at 400 µg/disc [13]: 20 mm
zone of inhibition at 400 µg/disc [14]: 24 mm
MIC [15]: 50 µg/mL
MIC [16]: 50 µg/mL
MIC [17]: 50 µg/mL
MIC [18]: 50 µg/mL
MIC [19]: 25 µg/mL
MIC [20]: 25 µg/mL
MIC [21]: 25 µg/mL
MIC [22]: 25 µg/mL
MIC [23]: 25 µg/mL
MIC [24]: 25 µg/mL
MIC [25]: 50 µg/mL
MIC [26]: 50 µg/mL
MIC [27]: 50 µg/mL
MIC [28]: 50 µg/mL
MIC [29]: 25 µg/mL
MIC [30]: 25 µg/mL
MIC [31]: 25 µg/mL
MIC [32]: 25 µg/mL
MIC [33]: 25 µg/mL
